From ChEMBL document CHEMBL1146214, “Bioactive cardenolides from the stems and twigs of Nerium oleander” (J Nat Prod, 2007)

What was measured:
[1] = Growth inhibition of human WI38 cells; format: cell-based; conditions: WI-38
Procedure, shortened: (§1)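 Growth inhibition assayed in normal human fibroblasts WI-38, their malignant transformant VA-13, and human liver tumour HepG2 cells; IC50 reported.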

A549 [2] = experiment: Viability of human A549 cells by MTT assay after 24 hrs; format: cell-based; conditions: A549, 24 h
Procedure, shortened: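 A549 cells were exposed to serial compound dilutions for 24 h, and viability was measured by MTT. Viability % was taken as background-corrected absorbance relative to control. IC50 was derived from this, using triplicate cultures.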

HepG2 = experiment: Growth inhibition of human HepG2 cells; format: functional, cell-based; procedure, shortened: as §1
WI-38 VA13 = experiment: Growth inhibition of human VA13 cells; format: functional, cell-based; procedure, shortened: as §1
[3] = Reversal of multidrug resistance assessed as effect on calcein accumulation in MDR-human 2780 AD cells at 0.25 ug/ml relative to control; format: functional
Procedure, shortened: (§2)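 Multidrug-resistant human ovarian cancer 2780AD cells were loaded with calcein AM in the presence of test compound at 0.25, 2.5 or 25 μg/mL. Intracellular calcein, formed by enzymatic hydrolysis, was measured by fluorescence and expressed relative to a no-compound control. Values are means of triplicate determinations.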

A549 [4] = experiment: Inhibition of induction of ICAM1 expression in human A549 cells in presence of IL1-alpha after 1 hr; format: functional, cell-based; conditions: A549, 1 h
Procedure, shortened: (§3)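 A549 cells (2 × 10⁴ cells/well) were pretreated with a range of compound concentrations for 1 h, then stimulated with IL-1α or TNF-α for 6 h. Surface ICAM-1 was detected with primary and secondary antibodies plus enzyme substrate, read as absorbance at 415 nm. Expression was taken as % of control after subtracting the unstimulated background. IC50 was derived from this, using triplicate cultures.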

[5] = Reversal of multidrug resistance assessed as effect on calcein accumulation in MDR-human 2780 AD cells at 2.5 ug/ml relative to control; format: functional; procedure, shortened: as §2
[6] = Reversal of multidrug resistance assessed as effect on calcein accumulation in MDR-human 2780 AD cells at 25 ug/ml relative to control; format: functional; procedure, shortened: as §2
A549 [7] = experiment: Inhibition of induction of ICAM1 expression in human A549 cells in presence of TNFalpha after 1 hr; format: functional, cell-based; conditions: A549, 1 h; procedure, shortened: as §3
[8] = Reversal of multidrug resistance assessed as effect on calcein accumulation in MDR-human 2780 AD cells at 25 ug/ml relative to verapamil; format: functional
Procedure, shortened: (§4)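 Multidrug-resistant 2780AD ovarian cancer cells were incubated with calcein AM plus test compound at 0.25, 2.5 or 25 μg/mL. Cellular calcein accumulation was read by fluorescence and expressed as a percentage of the verapamil response. Values are based on triplicate determinations.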

[9] = Reversal of multidrug resistance assessed as effect on calcein accumulation in MDR-human 2780 AD cells at 2.5 ug/ml relative to verapamil; format: functional; procedure, shortened: as §4
[10] = Reversal of multidrug resistance assessed as effect on calcein accumulation in MDR-human 2780 AD cells at 0.25 ug/ml relative to verapamil; format: functional; procedure, shortened: as §4

**Q.** For `CC(=O)O[C@H]1C(=O)[C@@]2(C)[C@H]([C@H](OC(=O)c3ccccc3)[C@]3(O)C[C@H](OC(=O)[C@H](O)[C@@H](NC(=O)c4ccccc4)c4ccccc4)C(C)=C1C3(C)C)[C@]1(OC(C)=O)CO[C@@H]1C[C@@H]2O` [PACLITAXEL], which IC50 [1] is on record?
**A.** 0.04 µM

**Q.** Which IC50 (A549 [2]) does the source give for `CO[C@@H]1C[C@H](O[C@H]2CC[C@@]3(C)[C@H](CC[C@@]45O[C@@]46CC[C@H](C4=CC(=O)OC4)[C@@]6(C)CC[C@H]35)C2)O[C@H](C)[C@@H]1O` here?
**A.** > 316 µM

**Q.** What about the IC50 (HepG2) of the same compound?
**A.** 76.4 µM

**Q.** What about the IC50 (WI-38 VA13) of the same compound?
**A.** 13.4 µM

**Q.** What about the Activity [3] of the same compound?
**A.** 92%

**Q.** And the IC50 (A549 [4])?
**A.** 13.9 µM

**Q.** And the Activity [5]?
**A.** 102%

**Q.** What about the IC50 [1] of the same compound?
**A.** 33.1 µM

**Q.** What about the Activity [6] of the same compound?
**A.** 112%

**Q.** What does the source list for `CO[C@H]1C[C@H](O[C@H]2CC[C@@]3(C)[C@H](CC[C@@H]4[C@@H]3CC[C@]3(C)[C@@H](C5=CC(=O)OC5)CC[C@]43O)C2)O[C@H](C)[C@@H]1O`?
**A.** IC50 (A549 [2]): > 100 µM; IC50 (HepG2): 0.14 µM; IC50 (WI-38 VA13): 0.8 µM; Activity [3]: 89%; IC50 (A549 [4]): 0.2 µM; Activity [5]: 83%; IC50 [1]: < 0.02 µM; IC50 (A549 [7]): 0.16 µM; Activity [6]: 86%

**Q.** What does the source list for `CO[C@@H]1C[C@H](O[C@H]2CC[C@@]3(C)[C@H](CC[C@@H]4[C@@H]3CC[C@]3(C)[C@@H](C5=CC(=O)OC5)CC[C@]43O)C2)O[C@H](C)[C@@H]1O`?
**A.** IC50 (A549 [2]): > 316 µM; IC50 (HepG2): 1.5 µM; IC50 (WI-38 VA13): 0.18 µM; Activity [3]: 93%; IC50 (A549 [4]): 0.2 µM; Activity [5]: 89%; IC50 [1]: 0.07 µM; IC50 (A549 [7]): 0.48 µM; Activity [6]: 96%

**Q.** For `CO[C@@H]1C[C@H](O[C@H]2CC[C@@]3(C)[C@@H](CC[C@@H]4[C@@H]3CC[C@]3(C)[C@@H](C5=CC(=O)OC5)[C@@H](OC(C)=O)C[C@]43O)C2)O[C@H](C)[C@@H]1O`, which IC50 (A549 [2]) is on record?
**A.** > 100 µM

**Q.** And the Activity [8]?
**A.** 82%

**Q.** And the IC50 (WI-38 VA13)?
**A.** 0.72 µM

**Q.** What about the Activity [3] of the same compound?
**A.** 105%

**Q.** And the IC50 (A549 [4])?
**A.** 21.5 µM

**Q.** What about the Activity [5] of the same compound?
**A.** 126%

**Q.** And the IC50 [1]?
**A.** 23 µM

**Q.** What about the IC50 (A549 [7]) of the same compound?
**A.** 16.9 µM

**Q.** What about the Activity [9] of the same compound?
**A.** 128%

**Q.** What about the Activity [10] of the same compound?
**A.** 113%

**Q.** And the Activity [6]?
**A.** 109%

**Q.** Which results are given for `CO[C@@H]1C[C@H](O[C@H]2CC[C@@]3(C)[C@H](CC[C@@]45O[C@@]46C[C@H]4O[C@@]4(C4=CC(=O)OC4)[C@@]6(C)CC[C@H]35)C2)O[C@H](C)[C@@H]1O`?
**A.** IC50 (A549 [2]): > 100 µM; IC50 (HepG2): 74.1 µM; Activity [3]: 104%; IC50 (A549 [4]): 62.1 µM; Activity [5]: 96%; IC50 [1]: 40.9 µM; IC50 (A549 [7]): 45.6 µM; Activity [6]: 97%

**Q.** Which results are given for `COc1cccc2c1C(=O)c1c(O)c3c(c(O)c1C2=O)C[C@@](O)(C(=O)CO)C[C@@H]3O[C@H]1C[C@H](N)[C@H](O)[C@H](C)O1` [DOXORUBICIN]?
**A.** IC50 (HepG2): 1.3 µM; IC50 (WI-38 VA13): 0.4 µM; IC50 [1]: 0.7 µM

**Q.** For `CC(=O)O[C@H]1C[C@]2(O)[C@@H]3CC[C@@H]4C[C@@H](O)CC[C@]4(C)[C@H]3CC[C@]2(C)[C@H]1C1=CC(=O)OC1`, which IC50 (A549 [2]) is on record?
**A.** > 100 µM

**Q.** And the IC50 (HepG2)?
**A.** 0.2 µM

**Q.** What about the IC50 (WI-38 VA13) of the same compound?
**A.** 0.16 µM

**Q.** What about the Activity [3] of the same compound?
**A.** 92%

**Q.** What about the IC50 (A549 [4]) of the same compound?
**A.** 0.52 µM

**Q.** What about the Activity [5] of the same compound?
**A.** 100%

**Q.** And the IC50 [1]?
**A.** 1.7 µM

**Q.** And the IC50 (A549 [7])?
**A.** 0.36 µM

**Q.** And the Activity [6]?
**A.** 99%

**Q.** Which IC50 (A549 [2]) does the source give for `C[C@]12CC[C@H](O)C[C@H]1CC[C@@H]1[C@@H]2CC[C@]2(C)[C@@H](C3=CC(=O)OC3)CC[C@]12O` [DIGITOXIGENIN] here?
**A.** > 316 µM

**Q.** What about the IC50 (HepG2) of the same compound?
**A.** 18 µM

**Q.** What about the IC50 (WI-38 VA13) of the same compound?
**A.** 1.9 µM

**Q.** What about the Activity [3] of the same compound?
**A.** 86%

**Q.** And the IC50 (A549 [4])?
**A.** 0.62 µM

**Q.** What about the Activity [5] of the same compound?
**A.** 74%

**Q.** What about the IC50 [1] of the same compound?
**A.** 11.8 µM

**Q.** What about the Activity [6] of the same compound?
**A.** 66%

**Q.** For `CO[C@@H]1C[C@H](O[C@H]2CC[C@@]3(C)[C@H](CC[C@]4(O)[C@@H]3CC[C@]3(C)[C@@H](C5=CC(=O)OC5)CC[C@@]34O)C2)O[C@H](C)[C@@H]1O`, which IC50 (A549 [2]) is on record?
**A.** > 100 µM

**Q.** And the IC50 (HepG2)?
**A.** 4.7 µM

**Q.** And the IC50 (WI-38 VA13)?
**A.** 1.6 µM

**Q.** What about the Activity [3] of the same compound?
**A.** 112%

**Q.** And the IC50 (A549 [4])?
**A.** 6 µM

**Q.** And the Activity [5]?
**A.** 107%

**Q.** And the IC50 [1]?
**A.** 9.4 µM

**Q.** And the IC50 (A549 [7])?
**A.** 5.9 µM

**Q.** What about the Activity [6] of the same compound?
**A.** 112%

**Q.** Which results are given for `CO[C@@H]1C[C@H](O[C@H]2CC[C@@]3(C)[C@H](CC[C@@]45O[C@@]46CC=C(C4=CC(=O)OC4)[C@@]6(C)CC[C@H]35)C2)O[C@H](C)[C@@H]1O`?
**A.** IC50 (A549 [2]): > 316 µM; Activity [3]: 88%; IC50 (A549 [4]): 133 µM; Activity [5]: 89%; Activity [6]: 99%

**Q.** What does the source list for `CO[C@@H]1C[C@H](O[C@H]2CC[C@@]3(C)[C@H](CC[C@@H]4[C@@H]3CC[C@]3(C)[C@@H](C5=CC(=O)OC5)[C@@H](OC(C)=O)C[C@]43O)C2)O[C@H](C)[C@@H]1O`?
**A.** IC50 (A549 [2]): > 316 µM; IC50 (HepG2): 1.5 µM; IC50 (WI-38 VA13): 0.17 µM; Activity [3]: 67%; IC50 (A549 [4]): 0.51 µM; Activity [5]: 77%; IC50 [1]: 0.09 µM; IC50 (A549 [7]): 0.31 µM; Activity [6]: 75%

**Q.** What does the source list for `CO[C@H]1C[C@H](O[C@H]2CC[C@@]3(C)[C@H](CC[C@@]45O[C@@]46CC=C(C4=CC(=O)OC4)[C@@]6(C)CC[C@H]35)C2)O[C@H](C)[C@@H]1O`?
**A.** IC50 (A549 [2]): > 100 µM; IC50 (HepG2): 81.4 µM; IC50 (WI-38 VA13): 85.7 µM; Activity [3]: 99%; IC50 (A549 [4]): 69.3 µM; Activity [5]: 100%; IC50 [1]: 16.3 µM; IC50 (A549 [7]): 55.4 µM; Activity [6]: 102%

**Q.** For `CO[C@H]1C[C@H](O[C@H]2CC[C@@]3(C)[C@H](CC[C@@H]4[C@@H]3CC[C@]3(C)[C@@H](C5=CC(=O)OC5)[C@@H](OC(C)=O)C[C@]43O)C2)O[C@H](C)[C@@H]1O`, which IC50 (A549 [2]) is on record?
**A.** > 1000 µM

**Q.** And the IC50 (HepG2)?
**A.** 0.82 µM

**Q.** What about the IC50 (WI-38 VA13) of the same compound?
**A.** 0.24 µM

**Q.** And the Activity [3]?
**A.** 90%

**Q.** What about the IC50 (A549 [4]) of the same compound?
**A.** 0.57 µM

**Q.** And the Activity [5]?
**A.** 81%

**Q.** And the IC50 [1]?
**A.** 0.08 µM

**Q.** What about the Activity [6] of the same compound?
**A.** 91%
